Tests used:
[1] = target: Matrix metalloproteinase-9 (Homo sapiens, UniProt P14780); assay: Inhibitory activity against human gelatinase B (Matrix metalloprotease-9)
[2] = target: 72 kDa type IV collagenase (Homo sapiens, UniProt P08253); assay: Inhibitory activity against human gelatinase A (matrix metalloprotease-2 MMP2)
[3] = Maximum plasma concentration (Cmax) after p.o. administration of 200 mg/kg in mice; type: ADME, organism-based; parameters: dose 200 mg/kg, route oral; details: mouse, po
How it was run: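 Single 200 mg/kg oral dose in mice, given in 0.5% methyl cellulose. Blood drawn at various time points. Plasma drug extracted with CH3CN and quantified by reverse-phase C18 HPLC using a CH3CN gradient with 0.1% TFA. Peak plasma level taken as Cmax.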

72 kDa type IV collagenase, sequence (P08253 whole entry): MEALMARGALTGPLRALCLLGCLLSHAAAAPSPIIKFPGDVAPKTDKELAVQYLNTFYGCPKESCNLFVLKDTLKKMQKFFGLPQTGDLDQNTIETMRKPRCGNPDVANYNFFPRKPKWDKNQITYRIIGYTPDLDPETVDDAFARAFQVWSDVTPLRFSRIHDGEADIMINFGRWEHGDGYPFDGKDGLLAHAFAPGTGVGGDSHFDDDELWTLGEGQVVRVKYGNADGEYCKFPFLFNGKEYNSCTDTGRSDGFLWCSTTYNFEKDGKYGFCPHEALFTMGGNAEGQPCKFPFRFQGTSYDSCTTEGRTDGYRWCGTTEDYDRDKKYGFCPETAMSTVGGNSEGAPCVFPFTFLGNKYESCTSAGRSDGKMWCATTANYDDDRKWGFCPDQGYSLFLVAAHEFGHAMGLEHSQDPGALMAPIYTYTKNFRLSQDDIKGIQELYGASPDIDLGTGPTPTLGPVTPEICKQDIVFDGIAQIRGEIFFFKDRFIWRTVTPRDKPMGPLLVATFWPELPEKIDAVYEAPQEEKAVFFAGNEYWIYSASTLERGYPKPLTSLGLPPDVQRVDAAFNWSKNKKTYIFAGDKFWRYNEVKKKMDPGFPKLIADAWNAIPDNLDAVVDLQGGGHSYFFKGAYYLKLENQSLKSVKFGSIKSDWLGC
Matrix metalloproteinase-9, sequence (P14780 whole entry): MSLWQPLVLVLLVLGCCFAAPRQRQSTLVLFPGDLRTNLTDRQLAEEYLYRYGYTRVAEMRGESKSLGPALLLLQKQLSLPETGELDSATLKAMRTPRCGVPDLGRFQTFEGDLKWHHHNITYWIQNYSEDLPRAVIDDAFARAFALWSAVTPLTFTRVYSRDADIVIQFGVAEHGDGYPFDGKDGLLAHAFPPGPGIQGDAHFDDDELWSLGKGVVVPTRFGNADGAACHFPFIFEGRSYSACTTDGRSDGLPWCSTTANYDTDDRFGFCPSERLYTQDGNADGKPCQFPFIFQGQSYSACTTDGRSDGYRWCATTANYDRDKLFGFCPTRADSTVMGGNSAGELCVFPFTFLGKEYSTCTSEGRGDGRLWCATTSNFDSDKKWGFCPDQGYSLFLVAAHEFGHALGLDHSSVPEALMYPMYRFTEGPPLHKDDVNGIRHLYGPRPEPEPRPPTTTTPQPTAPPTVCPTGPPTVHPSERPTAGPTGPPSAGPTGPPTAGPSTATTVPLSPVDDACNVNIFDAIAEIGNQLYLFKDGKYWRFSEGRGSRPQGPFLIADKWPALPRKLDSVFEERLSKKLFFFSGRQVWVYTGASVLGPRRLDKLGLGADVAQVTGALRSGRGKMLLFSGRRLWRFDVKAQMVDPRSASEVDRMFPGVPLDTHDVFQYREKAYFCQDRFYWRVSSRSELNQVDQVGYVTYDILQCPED

Compound | IC50 [1] | IC50 [2] | Cmax [3]
COc1ccc(C#Cc2ccc(S(=O)(=O)N[C@H](Cc3ccccc3)C(=O)O)cc2)cc1 | 7.8 µM | 1000 nM | –
O=C(O)[C@@H](Cc1c[nH]c2ccccc12)NS(=O)(=O)c1ccc(Cc2ccccc2)cc1 | > 10 µM | > 1000 nM | –
O=C(NO)[C@@H](Cc1c[nH]c2ccccc12)NS(=O)(=O)c1ccc(-c2ccccc2)cc1 | 0.005 µM | 1.3 nM | –
CC(C)[C@@H](NS(=O)(=O)c1ccc(NC(=O)c2ccccc2)cc1)C(=O)O | 2.1 µM | 50 nM | –
O=C(O)[C@@H](Cc1c[nH]c2ccccc12)NS(=O)(=O)c1ccccc1 | 3.4 µM | > 1000 nM | –
O=C(O)[C@@H](Cc1c[nH]c2ccccc12)NS(=O)(=O)c1ccc(C#Cc2ccccc2[N+](=O)[O-])s1 | 1.5 µM | > 1000 nM | –
O=C(O)[C@@H](Cc1c[nH]c2ccccc12)NS(=O)(=O)c1ccc(C#Cc2ccccc2)cc1 | 0.24 µM | 50 nM | –
O=C(N[C@H](Cc1ccccc1)C(=O)NO)c1ccc(-c2ccccc2)cc1 | > 50 µM | > 1000 nM | –
COc1ccc(-c2ccc(S(=O)(=O)N[C@H](Cc3c[nH]c4ccccc34)C(=O)O)cc2)cc1 | 0.081 µM | 6.5 nM | 3.5 µM
O=C(O)[C@@H](Cc1c[nH]c2ccccc12)NS(=O)(=O)c1ccc(Oc2ccccc2)cc1 | 0.25 µM | 50 nM | –
O=C(O)[C@@H](Cc1c[nH]c2ccccc12)NS(=O)(=O)c1ccc2oc3ccccc3c2c1 | > 10 µM | > 1000 nM | –
CC(C)[C@@H](NS(=O)(=O)c1ccc(Oc2ccccc2)cc1)C(=O)O | 1.1 µM | > 1000 nM | 334 µM
Cc1ccc(C(=O)Nc2ccc(S(=O)(=O)N[C@H](Cc3ccccc3)C(=O)O)cc2)cc1 | – | < 40 nM | –
O=C(O)[C@@H](Cc1c[nH]c2ccccc12)NS(=O)(=O)c1ccc(/N=N/c2ccccc2)cc1 | 0.35 µM | 50 nM | –
CSc1ccc(C(=O)Nc2ccc(S(=O)(=O)N[C@@H](C(=O)O)C(C)C)cc2)cc1 | – | 6.7 nM | 8.3 µM
CC(C)[C@@H](NS(=O)(=O)c1ccc(NC(=O)c2ccc([N+](=O)[O-])cc2)cc1)C(=O)O | 0.27 µM | < 40 nM | –
COc1ccc(C#Cc2ccc(S(=O)(=O)N[C@H](Cc3ccccc3)C(=O)O)s2)cc1 | 0.024 µM | 10 nM | 119 µM
O=C(NO)C(Cc1ccccc1)NS(=O)(=O)c1ccccc1 (configuration not stated) | 1 µM | – | –
O=C(Nc1ccc(S(=O)(=O)N[C@H](Cc2c[nH]c3ccccc23)C(=O)O)cc1)c1ccccc1 | – | < 40 nM | –
O=C(O)c1ccc(C#Cc2ccc(S(=O)(=O)N[C@H](Cc3c[nH]c4ccccc34)C(=O)O)cc2)cc1 | 8.8 µM | > 1000 nM | –
O=C(Nc1ccccc1)Nc1ccc(S(=O)(=O)N[C@H](Cc2c[nH]c3ccccc23)C(=O)O)cc1 | > 10 µM | > 1000 nM | –
COc1ccc(-c2ccc(S(=O)(=O)N[C@@H](C(=O)O)C(C)C)s2)cc1 | 0.072 µM | 66 nM | 97.5 µM
Cc1ccc(C#Cc2ccc(S(=O)(=O)N[C@H](Cc3c[nH]c4ccccc34)C(=O)O)cc2)cc1 | 0.016 µM | 34 nM | 10.8 µM

Compound | IC50 [1] | IC50 [2] | Cmax [3]
CC(C)[C@@H](NS(=O)(=O)c1ccc(-c2nnn(-c3ccccc3)n2)cc1)C(=O)O | – | 130 nM | –
O=C(O)[C@@H](Cc1c[nH]c2ccccc12)NS(=O)(=O)c1ccc2ccccc2c1 | > 10 µM | > 1000 nM | –
Cc1ccc(C#Cc2ccc(S(=O)(=O)N[C@@H](C(=O)O)C(C)C)s2)cc1 | 0.014 µM | 53 nM | 284 µM
O=C(NO)[C@H](Cc1ccccc1)NS(=O)(=O)c1ccccc1 | > 1000 µM | – | –
O=C(c1ccccc1)c1ccc(S(=O)(=O)N[C@H](Cc2c[nH]c3ccccc23)C(=O)O)cc1 | > 10 µM | > 1000 nM | –
O=C(NO)[C@@H](Cc1ccccc1)NS(=O)(=O)c1ccc(-c2ccccc2)cc1 | – | 17 nM | 2.5 µM
O=C(O)[C@@H](Cc1c[nH]c2ccccc12)NS(=O)(=O)c1ccc(-c2nnn(-c3ccc(Br)cc3)n2)cc1 | – | 8.3 nM | 2.5 µM
O=C(NO)[C@@H](Cc1ccccc1)NS(=O)(=O)c1ccccc1 | 0.73 µM | – | –
COc1ccc(-n2nnc(-c3ccc(S(=O)(=O)N[C@H](Cc4c[nH]c5ccccc45)C(=O)O)cc3)n2)cc1 | – | 13 nM | 2.1 µM
Cc1ccc(C#Cc2ccc(S(=O)(=O)N[C@@H](C(=O)O)C(C)C)cc2)cc1 | 1.2 µM | > 1000 nM | –
O=C(O)[C@@H](Cc1ccccc1)NS(=O)(=O)c1ccc(-c2nnn(-c3ccccc3)n2)cc1 | 0.58 µM | 110 nM | 12.1 µM
O=C(O)[C@@H](Cc1ccccc1)NS(=O)(=O)c1ccc(-c2nnn(-c3ccc(C4CCCCC4)cc3)n2)cc1 | – | 280 nM | –
Cc1ccc(-n2nnc(-c3ccc(S(=O)(=O)N[C@H](Cc4ccccc4)C(=O)O)cc3)n2)cc1 | – | < 200 nM | 1.2 µM
O=C(Nc1ccc(S(=O)(=O)N[C@H](Cc2ccccc2)C(=O)O)cc1)c1ccccc1 | – | < 1000 nM | –
COc1ccc(-c2ccc(S(=O)(=O)N[C@@H](C(=O)O)C(C)C)cc2)cc1 | 0.04 µM | < 100 nM | 89.9 µM
COc1cccc(-c2ccc(S(=O)(=O)N[C@H](Cc3c[nH]c4ccccc34)C(=O)O)cc2)c1 | 1.1 µM | 1000 nM | –
O=C(O)[C@@H](Cc1c[nH]c2ccccc12)NS(=O)(=O)c1ccc(C#Cc2ccc([N+](=O)[O-])cc2)s1 | 0.023 µM | – | –
O=C(Nc1ccccc1)c1ccc(S(=O)(=O)N[C@H](Cc2c[nH]c3ccccc23)C(=O)O)cc1 | > 10 µM | > 1000 nM | –
O=C(O)[C@@H](Cc1c[nH]c2ccccc12)NS(=O)(=O)c1ccc(-c2ccccc2)cc1 | 0.18 µM | 53 nM | 34.3 µM
O=C(O)[C@H](Cc1ccccc1)NS(=O)(=O)c1ccc(-c2ccccc2)cc1 | 0.8 µM | – | –
CC(C)[C@@H](NS(=O)(=O)c1ccc(Oc2ccccc2)cc1)C(=O)NO | 0.00054 µM | 2 nM | 5.8 µM
O=C(O)[C@@H](Cc1ccccc1)NS(=O)(=O)c1ccc(-c2ccccc2)cc1 | – | 310 nM | 291 µM
O=C(N[C@H](Cc1ccccc1)C(=O)O)c1ccc(-c2ccccc2)cc1 | > 50 µM | > 1000 nM | –

Source: ChEMBL document CHEMBL1131478 (J Med Chem, 1998)
